Screening data as filed in PubChem BioAssay.
In the library only some 2.4% were active in any assay of this set; here they are far more common.
NR2E3 ag-1 – activates human NR2E3 receptor; CHO-S Gal4-NCOR/VP16-NR2E3 two-hybrid, luciferase; Q9Y5X4; 360,000 tested, 0.35% active; AID 602229; inhibition of corepressor binding, % at 3.98 µM;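 active means inhibition above the mean of all tested compounds plus 3 SD, cut at about 70% in these data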;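 further: 0% = DMSO with NR2E3 transfected cells and 100% = cells lacking NR2E3 construct; higher means lower luciferase signal from less NR2E3 corepressor binding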
Target sequence (Q9Y5X4 whole entry, looked up, the tested form may be a part): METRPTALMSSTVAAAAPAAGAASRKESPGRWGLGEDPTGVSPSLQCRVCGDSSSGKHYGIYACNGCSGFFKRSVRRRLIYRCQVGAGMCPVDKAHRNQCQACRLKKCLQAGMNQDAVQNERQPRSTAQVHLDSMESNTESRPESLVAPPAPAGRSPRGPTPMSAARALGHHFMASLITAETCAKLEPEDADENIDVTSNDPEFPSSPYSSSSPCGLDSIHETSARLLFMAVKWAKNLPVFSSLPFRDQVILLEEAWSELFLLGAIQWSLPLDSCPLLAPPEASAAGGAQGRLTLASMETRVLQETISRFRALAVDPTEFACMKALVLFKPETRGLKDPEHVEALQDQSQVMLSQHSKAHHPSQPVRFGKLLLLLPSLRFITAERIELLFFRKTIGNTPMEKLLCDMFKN
MPTP inh – permeability transition pore inhibition | isolated mouse mitochondria, Ca2+ swelling absorbance, 30 min | inhibition, % at 10 µM | AID 602449 | 360,000 tested, 1.4% active;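 active means inhibition of 50% or more, scaled per plate between neutral and stimulator controls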;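 further: 0% = DMSO wells given calcium and 100% = 1 mM EGTA wells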
697 NFkB inh – lowers PMA/ionomycin-induced NF-kB signal in 697 B cells. 697 B-cell NF-kB luciferase reporter, 16 h. inhibition, % at 4 µM. 330,000 tested, 0.33% active; in the data active means inhibition above about 35%
NR2E3 ag-2 – NR2E3 (human) agonism | GST-NR2E3/biotin-RetCOR TR-FRET, 1536-well | inhibition of corepressor binding, % at 4.78 µM | 320,000 tested, 0.12% active | AID 2300;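 active means percent inhibition above the cutoff of mean plus 3 SD of all tested compounds, set per screening campaign, cut at about 20% in these data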;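 further: 0% = DMSO wells and 100% = biotin wells as full block of FRET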
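Test system: GST-NR2E3 and biotin-RetCOR proteins | Quantity: 1.35 nM GST-tagged NR2E3 final | Medium: Tris pH 7.5 | Also added: 7 nM biotin-RetCOR | Dosing: Compound at 4.8 µM, single dose | Timing: 5 h at 4 °C | Detection: Time-resolved FRET | Read-out basis: Percent inhibition | Benchmarks: Biotin wells as high control, 0.6% DMSO wells as low control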
Jurkat NFkB inh – lowers PMA/ionomycin-induced NF-kB signal in Jurkat cells | inhibition, % at 4 µM | PMA/ionomycin-induced NF-kB luciferase reporter, luminescence | 330,000 tested, 0.53% active; in the data active means inhibition above about 50%
aDG glyco act – alpha-DG glycosylation activation; Pro5-aDG cells, alpha-DG glycosylation AlphaScreen (IIH6); 0% Pro5, 100% B10-LARGE cell signal; activation, % at 10 µM; 360,000 tested, 0.22% active; AID 624168;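 active means activation of at least 8% versus controls, or a plate z-score of at least 8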;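 further: Pro5 are CHO cells carrying HIG-tagged alpha-DG that lacks glycosylation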
Jurkat NFkB conf – inhibitors of the PMA/ionomycin-induced NF-kB reporter in Jurkat cells, retest; inhibition, % at 4 µM; AID 435020; Jurkat NF-kB luciferase, 16 h; 2,700 tested, 27% active; shares compounds with Jurkat NFkB inh;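 active means inhibition reaching about 45% at 4 µM in either replicate, limit read from the data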;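 further: plate controls were PMA/ionomycin stimulated DMSO wells for no effect and unstimulated DMSO wells for full effect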
Starred values were filed as active, the others as inactive.

Results for COC(=O)c1[nH]c2c(c1C)C(=O)CC(c1cc(OC)ccc1OC)C2 (stereo not given) ?
NR2E3 ag-1: -41; MPTP inh: -1; 697 NFkB inh: -27; NR2E3 ag-2: -1; Jurkat NFkB inh: 61*; aDG glyco act: 0; Jurkat NFkB conf: 29

How did O=C(CCCN1C(=O)/C(=C/c2ccccc2)SC1=S)Nc1ccc(C(=O)O)c(O)c1 do in these assays?
NR2E3 ag-1: 23; MPTP inh: -2; 697 NFkB inh: 27; NR2E3 ag-2: 2; Jurkat NFkB inh: -16; aDG glyco act: -1

How did O=C(NC12CC3CC(CC(C3)C1)C2)c1ccc(-c2ccccc2Cl)o1 do in these assays?
NR2E3 ag-1: -32; MPTP inh: 2; 697 NFkB inh: -217; NR2E3 ag-2: 0; Jurkat NFkB inh: -158; aDG glyco act: 0; Jurkat NFkB conf: -60

What do the screens show for `CCn1ncc(/C=N\NC(=O)c2cc(-c3ccc(C)cc3C)nc3ccccc23)c1C`?
NR2E3 ag-1: -40; MPTP inh: -2; 697 NFkB inh: -10; NR2E3 ag-2: 4; Jurkat NFkB inh: 9; aDG glyco act: 0

What do the screens show for `N=c1c(C(=O)NCc2ccccc2)cc2c(=O)n3ccccc3nc2n1Cc1ccco1`?
NR2E3 ag-1: -13; MPTP inh: 0; 697 NFkB inh: -10; NR2E3 ag-2: 2; Jurkat NFkB inh: 49; aDG glyco act: 0

Results for Cc1cc(N2CCOCC2)ccc1/C=C1\SC(=O)N(C(C)C)C1=O ?
NR2E3 ag-1: -31; MPTP inh: 3; 697 NFkB inh: -101; NR2E3 ag-2: -3; Jurkat NFkB inh: -170; aDG glyco act: 0; Jurkat NFkB conf: -58

What do the screens show for `COC(=O)C[C@H]1C=C[C@H](NC(=O)Nc2ccccc2)[C@@H](CO)O1`?
MPTP inh: -1; aDG glyco act: 2

Results for COc1ccccc1-c1nnc2n1N=C(c1ccc(O)c(O)c1)CS2 ?
NR2E3 ag-1: 53; MPTP inh: 4; 697 NFkB inh: 16; NR2E3 ag-2: 0; Jurkat NFkB inh: 81*; aDG glyco act: 0; Jurkat NFkB conf: 55*

How did COC(=O)c1ccc(C)c(NC(=O)CCc2cc(OC)c(OC)c(OC)c2)c1 do in these assays?
NR2E3 ag-1: -12; MPTP inh: 2; 697 NFkB inh: 0; NR2E3 ag-2: -2; Jurkat NFkB inh: 11; aDG glyco act: 0

Results for COc1ccc(NC(=O)CN(C)CC(=O)NCCc2ccc(F)cc2)cc1 ?
NR2E3 ag-1: -11; MPTP inh: 0; 697 NFkB inh: 0; Jurkat NFkB inh: 12; aDG glyco act: 0

How did c1ccc(-c2cn3c(n2)-c2ccccc2C3)cc1 do in these assays?
NR2E3 ag-1: -111; MPTP inh: 2; 697 NFkB inh: -222; NR2E3 ag-2: 2; Jurkat NFkB inh: -160; aDG glyco act: 0; Jurkat NFkB conf: -147

How did COc1ccc(-c2nc(-c3ccccc3)c(-c3cc([N+](=O)[O-])ccc3C)[nH]2)cc1OC do in these assays?
NR2E3 ag-1: -11; MPTP inh: 0; 697 NFkB inh: -15; NR2E3 ag-2: 1; Jurkat NFkB inh: -13; aDG glyco act: 1

How did CS(=O)(=O)N(CC(=O)NCCSCc1c(F)cccc1Cl)c1cccc([N+](=O)[O-])c1 do in these assays?
NR2E3 ag-1: 19; MPTP inh: -4; 697 NFkB inh: -3; NR2E3 ag-2: -4; Jurkat NFkB inh: 8; aDG glyco act: 0

Results for Cc1ccccc1COC(=O)c1cc([N+](=O)[O-])ccc1N1CCOCC1 ?
NR2E3 ag-1: -3; MPTP inh: 0; 697 NFkB inh: 1; NR2E3 ag-2: 1; Jurkat NFkB inh: 35; aDG glyco act: 0

What do the screens show for `Cc1ccc2oc(-c3ccc(C)c(NC(=S)NC(=O)c4cccs4)c3)nc2c1`?
NR2E3 ag-1: -170; MPTP inh: 0; 697 NFkB inh: -226; NR2E3 ag-2: 0; Jurkat NFkB inh: -170; aDG glyco act: 0; Jurkat NFkB conf: -86

Results for COC(=O)/C(=C\Nc1ccc(Cl)cc1Cl)NC(=O)c1ccc(OC)cc1 ?
NR2E3 ag-1: -18; MPTP inh: 1; 697 NFkB inh: -2; NR2E3 ag-2: -1; Jurkat NFkB inh: 66*; aDG glyco act: 0; Jurkat NFkB conf: -1

How did CCOC(=O)c1[nH]c2c(c1C)C(=O)CC(c1ccco1)C2 (stereo not given) do in these assays?
NR2E3 ag-1: 25; MPTP inh: -1; 697 NFkB inh: -42; NR2E3 ag-2: 0; Jurkat NFkB inh: 75*; aDG glyco act: 0; Jurkat NFkB conf: 55*

What do the screens show for `COc1cc2c(cc1OC)C(C)N(S(=O)(=O)c1ccc(Cl)nc1)CC2` (stereo not given)?
NR2E3 ag-1: -13; MPTP inh: 0; 697 NFkB inh: 5; NR2E3 ag-2: -5; Jurkat NFkB inh: 2; aDG glyco act: 0

What do the screens show for `CC(C)(C)NC(=O)NC(=O)COc1ccc(Br)cc1Br`?
NR2E3 ag-1: -175; MPTP inh: 0; 697 NFkB inh: -201; NR2E3 ag-2: 3; Jurkat NFkB inh: -210; aDG glyco act: 1; Jurkat NFkB conf: -101

How did Cc1ccnc(NC(=O)CNC(=O)c2cccs2)c1 do in these assays?
NR2E3 ag-1: -14; MPTP inh: 0; 697 NFkB inh: 13; NR2E3 ag-2: 0; Jurkat NFkB inh: -6; aDG glyco act: 0

Results for Cc1cc(NC(=O)CSc2nnc3c(C)cc4c(C)ccc(C)c4n23)no1 ?
NR2E3 ag-1: -69; MPTP inh: -2; 697 NFkB inh: -34; NR2E3 ag-2: 4; Jurkat NFkB inh: 59*; aDG glyco act: 0; Jurkat NFkB conf: 20

Results for Cc1ccc(OCC(=O)NNC(=O)Cc2ccc(S(=O)(=O)N3CCOCC3)s2)cc1 ?
NR2E3 ag-1: -27; MPTP inh: -1; 697 NFkB inh: -12; NR2E3 ag-2: 2; Jurkat NFkB inh: -26; aDG glyco act: 0

What do the screens show for `COc1ccc(Cl)cc1NC(=O)C1CCCN(c2ncnc3c2nc2n3CCCCC2)C1` (stereo not given)?
NR2E3 ag-1: -23; MPTP inh: -2; 697 NFkB inh: 0; NR2E3 ag-2: 0; Jurkat NFkB inh: 4; aDG glyco act: 0

What do the screens show for `COc1ccc(NC(=O)c2nc[nH]c2C(=O)Nc2ccccc2C)cc1`?
NR2E3 ag-1: 11; MPTP inh: -7; 697 NFkB inh: -23; NR2E3 ag-2: -2; Jurkat NFkB inh: 53*; aDG glyco act: 0; Jurkat NFkB conf: 12

How did COC(=O)c1c(-c2ccc(OC)cc2)sc2cc3c(cc12)OCO3 do in these assays?
NR2E3 ag-1: -126; MPTP inh: 2; 697 NFkB inh: -97; NR2E3 ag-2: 0; Jurkat NFkB inh: -70; aDG glyco act: 0

Results for COc1cc(-c2noc(C)c2C#Cc2ccsc2)cc(OC)c1OC ?
NR2E3 ag-1: 12; MPTP inh: 1; 697 NFkB inh: -34; NR2E3 ag-2: 5; Jurkat NFkB inh: 63*; aDG glyco act: 0; Jurkat NFkB conf: 57*
